Test results from ChEMBL document CHEMBL3286362, “Farnesyltransferase inhibitors: CAAX mimetics based on different biaryl scaffolds” (Bioorg Med Chem Lett, 2014).
Calls of active or inactive are those of the source. The calls are words filed in the database; no cut-off is given here.

Legend:
[1] = (§1) Growth inhibition of RASMC after 72 hrs by Coulter counting analysis; assay type: functional, Rattus norvegicus
Procedure, shortened: (§2)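 Proliferation of cultured rat aortic smooth muscle cells, with test agents given as isopropyl esters to aid membrane permeability; IC50 values derived.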

[2] = target: T1, Protein farnesyltransferase (Homo sapiens, UniProt P49354+P49356); assay: Inhibition of recombinant FTase (unknown origin) at 20 uM by spectrofluorimetric analysis relative to control; assay type: protein-complex assay
Procedure, shortened: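 Fluorescence-based FTase activity assay; free acids screened at a single 20 µM concentration and percent inhibition determined.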

Rattus norvegicus [3] = species on record: Rattus norvegicus; assay: as §1; assay type: functional; procedure, shortened: as §2
[4] = (§3) Inhibition of FTase-mediated RAS prenylation in RASMC after 72 hrs by Western blotting analysis; parameters: species or system Rattus norvegicus
Procedure, shortened: (§4)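 Rat aortic SMCs incubated 72 h with 25 to 400 µM of test ester or without it, alongside simvastatin 2 µM as positive control. Total cell lysates were prepared and Ras prenylation was assessed by Western blot with anti-Ras antibody (clone RAS10).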

Rattus norvegicus [5] = species on record: Rattus norvegicus; assay: as §3; procedure, shortened: as §4
[6] = target: T1, Protein farnesyltransferase; assay: Inhibition of recombinant FTase (unknown origin) by spectrofluorimetric analysis; assay type: protein-complex assay
Rattus norvegicus [7] = species on record: Rattus norvegicus; assay: Inhibition of FTase-mediated RAS prenylation in RASMC at 2 uM after 72 hrs by Western blotting analysis
Procedure, shortened: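 Rat aortic smooth muscle cells were incubated for 72 h with or without test ester (25–400 µM) or with the HMG-CoA reductase inhibitor simvastatin (2 µM) as positive control. Total cell lysates were then prepared and Ras prenylation was assessed by western blot using an anti-Ras antibody (clone RAS10).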

SMILES	inhibition [2] [%]	IC50 [1] [µM]	further results
CSCC[C@H](NC(=O)c1ccc(NC(=O)Cc2csc(N)n2)cc1-c1ccco1)C(=O)OC(C)C	–	110	–
CSCC[C@H](NC(=O)c1ccc(NC(=O)Cc2csc(N)n2)cc1-c1ccoc1)C(=O)OC(C)C	–	259	growth inhibition (GI) (Rattus norvegicus [3]): Dose-dependent effect; IC50 [4]: 100 µM; inhibition (Rattus norvegicus [5]): Dose-dependent effect
CSCC[C@H](NC(=O)c1ccc(OCC2COc3ccccc3O2)cc1-c1ccoc1)C(=O)OC(C)C (stereo not given in full)	–	61	–
CSCC[C@H](NC(=O)c1ccc(NC(=O)Cc2csc(N)n2)cc1-c1ccoc1)C(=O)O	98.7	–	IC50 [6]: 2.8 µM
CSCC[C@H](NC(=O)c1ccc(OCC2COc3ccccc3O2)cc1-c1ccco1)C(=O)OC(C)C (stereo not given in full)	–	99	–
CSCC[C@H](NC(=O)c1ccc(NC(=O)Cc2csc(N)n2)cc1-c1cncc2ccccc12)C(=O)OC(C)C	–	252	–
CSCC[C@H](NC(=O)c1ccc(OCC2COc3ccccc3O2)cc1-c1cncc2ccccc12)C(=O)OC(C)C (stereo not given in full)	–	–	growth inhibition (GI) (Rattus norvegicus [3]): inactive
CSCC[C@H](NC(=O)c1ccc(OCC2COc3ccccc3O2)cc1-c1cccc2ccccc12)C(=O)OC(C)C (stereo not given in full)	–	155	–
CSCC[C@H](NC(=O)c1ccc(NC(=O)Cc2csc(N)n2)cc1-c1cccs1)C(=O)O	53.8	–	–
CSCC[C@H](NC(=O)c1ccc(OCC2COc3ccccc3O2)cc1-c1cccs1)C(=O)OC(C)C (stereo not given in full)	–	81	–
CSCC[C@H](NC(=O)c1ccc(NC(=O)Cc2csc(N)n2)cc1-c1cccs1)C(=O)OC(C)C	–	200	–
CCC(C)(C)C(=O)O[C@H]1C[C@@H](C)C=C2C=C[C@H](C)[C@H](CC[C@@H]3C[C@@H](O)CC(=O)O3)[C@H]21	–	–	inhibition (Rattus norvegicus [7]): Active
CSCC[C@H](NC(=O)c1ccc(NC(=O)Cc2csc(N)n2)cc1-c1ccsc1)C(=O)OC(C)C	–	123	–
CSCC[C@H](NC(=O)c1ccc(NC(=O)Cc2csc(N)n2)cc1-c1cccc2ccccc12)C(=O)OC(C)C	–	81	–
CSCC[C@H](NC(=O)c1ccc(OCC2COc3ccccc3O2)cc1-c1ccsc1)C(=O)OC(C)C (stereo not given in full)	–	–	growth inhibition (GI) (Rattus norvegicus [3]): inactive

More lines, main results first:

inhibition [2] [%]	SMILES	IC50 [1] [µM]	further results
51.5	CSCC[C@H](NC(=O)c1ccc(OCC2COc3ccccc3O2)cc1-c1ccco1)C(=O)O (stereo not given in full)	–	–
90	CSCC[C@H](NC(=O)c1ccc(OCC2COc3ccccc3O2)cc1-c1cccs1)C(=O)O (stereo not given in full)	–	–
48.7	CSCC[C@H](NC(=O)c1ccc(OCC2COc3ccccc3O2)cc1-c1ccoc1)C(=O)O (stereo not given in full)	–	–
14.5	CSCC[C@H](NC(=O)c1ccc(OCC2COc3ccccc3O2)cc1-c1cncc2ccccc12)C(=O)O (stereo not given in full)	–	–
20.9	CSCC[C@H](NC(=O)c1ccc(NC(=O)Cc2csc(N)n2)cc1-c1ccsc1)C(=O)O	–	–
90.4	CSCC[C@H](NC(=O)c1ccc(NC(=O)Cc2csc(N)n2)cc1-c1cccc2ccccc12)C(=O)O	–	–
96.6	CSCC[C@H](NC(=O)c1ccc(OCC2COc3ccccc3O2)cc1-c1ccsc1)C(=O)O (stereo not given in full)	–	IC50 [6]: 5 µM
41.7	CSCC[C@H](NC(=O)c1ccc(OCC2COc3ccccc3O2)cc1-c1cccc2ccccc12)C(=O)O (stereo not given in full)	–	–
15.4	CSCC[C@H](NC(=O)c1ccc(NC(=O)Cc2csc(N)n2)cc1-c1ccco1)C(=O)O	–	–
0	CSCC[C@H](NC(=O)c1ccc(NC(=O)Cc2csc(N)n2)cc1-c1cncc2ccccc12)C(=O)O	–	–
